{"source": "ChEMBL document CHEMBL4622976", "about": "“Development of pH/Glutathione-Responsive Theranostic Agents Activated by Glutathione S-Transferase π for Human Colon Cancer” (J Med Chem, 2020)", "key": {"[1]": {"experiment": "Drug uptake in lysosome of human HT-29 cells at 1 uM incubated for 60 mins by Lyso-tracker based confocal fluorescence microscopy", "type": "ADME, subcellular", "settings": "ht-29, 1 h", "procedure,_shortened": "(§1)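 HT29 and CCD841 cells were seeded at 2×10^5 in glass-bottom dishes. They were co-incubated in DMEM with compound (1 µM) and LysoTracker Red DND-99 (1 µM). Confocal imaging used a 40× water objective. Compound channel: 405 nm laser, 480–530 nm filter. LysoTracker channel: 561 nm laser, 580–630 nm filter.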"}, "[2]": {"experiment": "Toxicity in ICR mouse assessed as induction of animal death at 240 to 375 mg/kg, ip measured after 1 day", "type": "organism-based", "settings": "in vivo, 24 h", "procedure,_shortened": "(§2)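 Female ICR mice, randomised, n = 10 per group. Single intraperitoneal dose of 240.0, 300.0, 375.0, 468.8 or 585.9 mg/kg, or vehicle. Deaths recorded at 1 h, 4 h, days 1–4 and days 5–14. Body weight, drinking, eating and activity observed over 14 days. Survival percentage taken on day 14; LD50 derived from the dose–mortality data.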"}, "HT-29 [3]": {"test_system": "HT-29", "experiment": "Antitumor activity against human HT-29 cells xenografted in nude BALB/c mouse assessed as reduction in tumor volume at 40 mg/kg, ip dosed every day for 21 days", "type": "functional, organism-based"}, "[4]": {"experiment": "Drug localization in tumor of intra-operative mouse xenografted with human HT-29/Luc cells at 40 mg/kg, iv measured over 7 hrs post dose by fluorescence imaging assay", "type": "ADME, organism-based, Neoplasm", "settings": "in vivo"}, "[5]": {"experiment": "Drug metabolism assessed as GSTpi (unknown origin) mediated compound fluorescence activation at 1 uM in presence of 100 uM arginine by HPLC analysis", "type": "ADME", "settings": "human", "procedure,_shortened": "(§3)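 Selectivity test: compound (1 µM) with catalytic GSTπ and each analyte in water with 1% (v/v) DMSO at pH 4.0, 37 °C for 0.5 h. Analytes were cations at 1 mM; amino acids, vitamin C, Na2S and GSH at 100 µM. Readout was fluorescence emission spectra (excitation 440 nm, recorded 450–650 nm).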"}, "[6]": {"experiment": "Drug metabolism assessed as GSTpi (unknown origin) mediated compound fluorescence activation at 1 uM in presence of 100 uM lysine by HPLC analysis", "type": "ADME", "settings": "human", "procedure,_shortened": "as §3"}, "[7]": {"experiment": "Drug metabolism assessed as GSTpi (unknown origin) mediated compound fluorescence activation at 1 uM in presence of 1 mM Na+ by HPLC analysis", "type": "ADME", "settings": "human", "procedure,_shortened": "as §3"}, "[8]": {"experiment": "Drug metabolism assessed as GSTpi (unknown origin) mediated 1-(3,4,5-trimethoxyphenyl)-9H-pyrido[3,4-b]indol-3-amine formation at 40 uM in presence of 0.8 mM GSH by HPLC analysis", "type": "ADME", "settings": "human", "procedure,_shortened": "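HPLC measurement of amine release after incubating compound (40 µM) with GSH (0.8 mM) and GSTπ or GSTα at 0.03 µg/ml.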"}, "[9]": {"experiment": "Toxicity in ICR mouse assessed as induction of animal death at 240 to 300 mg/kg, ip measured after 2 days", "type": "organism-based", "settings": "in vivo, 48 h", "procedure,_shortened": "as §2"}, "HT-29 [10]": {"test_system": "HT-29", "experiment": "Induction of autophagy in human HT-29 cells assessed as reduction in p62 protein level incubated for 72 hrs by Western blot analysis", "type": "functional, cell-based", "procedure,_shortened": "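HT29 cells (1.5×10^5/mL) exposed to compound or vehicle for 72 h, then lysed. Lysates (0.05 mg/lane) run on 12% SDS-PAGE, transferred to nitrocellulose, blocked with 5% non-fat milk and probed for LC3, p62, beclin-1 and β-actin. Bands quantified relative to β-actin, with LC3-II/LC3-I ratio also calculated; means ± SD from three independent assays.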"}, "[11]": {"experiment": "Toxicity in ICR mouse assessed as induction of animal death at 240 to 375 mg/kg, ip measured after 3 days", "type": "organism-based", "settings": "in vivo, 72 h", "procedure,_shortened": "as §2"}, "[12]": {"experiment": "Drug metabolism assessed as GSTpi (unknown origin) mediated compound fluorescence activation at 1 uM in presence of 100 uM glutamate by HPLC analysis", "type": "ADME", "settings": "human", "procedure,_shortened": "as §3"}, "[13]": {"experiment": "Drug uptake in lysosome of human CCD-841 cells at 1 uM incubated for 60 mins by Lyso-tracker based confocal fluorescence microscopy", "type": "ADME", "settings": "1 h", "procedure,_shortened": "as §1"}}, "note": "Calls of active or inactive are those of the source. The calls are words filed in the database; no cut-off is given here.", "data": [{"smiles": "COc1cc(-c2nc(NC(=O)OCC3=CCCCC3=O)cc3c2[nH]c2ccccc23)cc(OC)c1OC", "values": [{"measurement": "Drug uptake", "setting": "[1]", "value": "Active"}, {"measurement": "Activity", "setting": "[2]", "value": "Non-Toxic"}, {"measurement": "Activity", "setting": "HT-29 [3]", "value": "Active"}, {"measurement": "Drug uptake", "setting": "[4]", "value": "Active"}, {"measurement": "Drug metabolism", "setting": "[5]", "value": "Metabolite_Notdetected"}, {"measurement": "Drug metabolism", "setting": "[6]", "value": "Metabolite_Notdetected"}, {"measurement": "Drug metabolism", "setting": "[7]", "value": "Metabolite_Notdetected"}, {"measurement": "Drug metabolism", "setting": "[8]", "value": "Metabolite_Detected"}, {"measurement": "Activity", "setting": "[9]", "value": "Non-Toxic"}, {"measurement": "Activity", "setting": "HT-29 [10]", "value": "Dose-dependent effect"}, {"measurement": "Activity", "setting": "[11]", "value": "Non-Toxic"}, {"measurement": "Drug metabolism", "setting": "[12]", "value": "Metabolite_Notdetected"}, {"measurement": "Drug uptake", "setting": "[13]", "value": "Not Active"}]}]}
